Compound activity as filed in PubChem.
In the library only some 27% were active in any assay of this set; here they are far more common.
CYP2C9 activ: human CYP2C9 activators, primary screen, biochemical, luminescence; recombinant CYP2C9, luciferin-H conversion; active compounds read high; factor 1 = untreated enzyme, 0 = blocked; activation factor at 5 µM; hit rate 1.4% among 96,000; AID 1024, 2008;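 active = activation factor of 2 or more for CYP2C9 at a 5 µM dose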;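 note: 0 = sulfaphenazole-blocked wells and 1 = vehicle-only wells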
Target sequence (P11712 whole entry, looked up): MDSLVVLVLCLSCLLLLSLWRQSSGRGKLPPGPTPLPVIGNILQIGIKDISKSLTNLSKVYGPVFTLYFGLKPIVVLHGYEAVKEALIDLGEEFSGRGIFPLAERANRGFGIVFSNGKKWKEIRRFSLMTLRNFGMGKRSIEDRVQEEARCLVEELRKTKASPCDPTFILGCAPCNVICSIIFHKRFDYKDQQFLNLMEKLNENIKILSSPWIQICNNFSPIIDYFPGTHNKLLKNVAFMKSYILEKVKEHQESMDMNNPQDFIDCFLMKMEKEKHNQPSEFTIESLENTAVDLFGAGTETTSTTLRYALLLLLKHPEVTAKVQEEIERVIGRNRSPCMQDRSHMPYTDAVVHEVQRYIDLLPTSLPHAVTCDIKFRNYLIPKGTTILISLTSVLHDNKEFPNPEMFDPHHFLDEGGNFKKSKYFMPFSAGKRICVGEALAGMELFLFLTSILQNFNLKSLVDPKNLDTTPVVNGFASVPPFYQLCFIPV
Cav32 inh: Cav3.2 calcium influx blockers – cell-based, Fluo-4 calcium fluorescence, FDSS, MLSMR library, primary screen | Voltage-dependent T-type calcium channel subunit alpha-1H (Homo sapiens), O95180 | Cav3.2-expressing cells; active compounds read low | B-score at 10 µM | hit rate 4% among 100,000 | AID 449739, 2010;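 active = single-dose well whose peak fluorescence ratio is a statistical outlier from its plate by either plate-standardised score or position-corrected B-score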
CYP2C19 act: human CYP2C19 activators, primary screen, biochemical, luminescence | Cytochrome P450 2C19 (Homo sapiens), P33261 | recombinant CYP2C19, luciferin-H EGE luminescence; active compounds read high; 0 = fully inhibited enzyme, 1 = untreated enzyme | activation factor at 5 µM | 96,000 tested, under 10 active;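 active = activation factor of at least 2 at 5 µM in the primary screen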;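 note: 0 = wells with 2.5 mM tranylcypromine and 1 = vehicle-only wells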
CYP2C9 inh: blockers of cytochrome P450 2C9 activity – biochemical, luminescence, ADME assay, primary screen; CYP2C9 Supersomes, luciferin-H conversion; inhibition, % at 5 µM; hit rate 20% among 96,000;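 active = blocking of liver enzyme CYP2C9 beyond about 50% at 5 µM, limit read from the data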
CYP2C19 inhib: blockers of cytochrome P450 2C19 activity – biochemical, luminescence, ADME assay, primary screen | P33261 | CYP2C19 Supersomes, luciferin-H EGE luminescence, 30 min | inhibition, % at 5 µM | hit rate 21% among 96,000;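 active = CYP2C19 inhibition above a set limit at 5 µM in the primary screen, cut at about 50% in these data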;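 note: plate controls were negative control wells for no effect and 2.5 mM tranylcypromine positive control for full effect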
HIV Rev-RRE inh: HIV-1 Rev-RRE binding inhibitors, primary screen, biochemical, FRET, protein-RNA interaction. inhibition, % at 8 µM. P05866. Rev peptide-RRE RNA binding. AID 704, 2007. hit rate 0.79% among 97,000;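 active = inhibition above the screen-wide mean plus 3 SD, cut at about 35% in these data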;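 note: 0% = median DMSO wells and 100% = median Neomycin B control wells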
Target sequence (P05866 whole entry, looked up): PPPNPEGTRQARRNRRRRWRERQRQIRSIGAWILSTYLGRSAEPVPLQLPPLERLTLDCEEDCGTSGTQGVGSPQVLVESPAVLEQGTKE
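Assay system: labelled RRE RNA duplex and labelled Rev peptide / Medium: HEPES pH 7.5 salt buffer with EDTA / Reagent: labelled Rev peptide / Schedule: 5 + 15 min at 25 °C / Signal: FRET, excitation 480 nm, emission 540 nm donor and 671 nm acceptor / Benchmarks: DMSO and neomycin B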
An asterisk follows results filed as active; nt = no result shown.

SMILES	CYP2C9 activ	Cav32 inh	CYP2C19 act	CYP2C9 inh	CYP2C19 inhib	HIV Rev-RRE inh
COc1ccccc1-c1noc(-c2cccs2)n1	0.9	-0.95	0.7	13	27	4
Cc1ccc(Nc2nc(Nc3ccc(C)cc3)nc(SC3=NCCS3)n2)cc1	0.1	nt	0.5	86*	50	6
CC(c1ccccc1)C1CC(=O)N(Cc2ccco2)C1=O (configuration not stated)	0.7	0.18	0.1	34	91*	7
COc1ccc(OC)c(NC(=O)CSCC(=O)O)c1	1	-0.19	0.9	-4	10	nt
O=C(CCSc1nnc2ccccn12)Nc1ccc(F)cc1	1.1	0.21	1	-12	-2	3
CCOC(=O)C(=O)Nc1nnc(CCc2ccccc2)s1	nt	0.65	nt	nt	nt	3
C#CCOCCOCCOCCNc1nc(N2CCN(C(=O)Cn3cc(CCCN=C(N)N)nn3)CC2)nc(N2CCN(C(=O)[C@H](C(C)C)n3cc(CCO)nn3)CC2)n1	nt	0.57	nt	nt	nt	nt
COc1ccc(NC(=O)C2CCCN2c2ccc(OC)c(OC)c2)cc1OC (configuration not stated)	0.7	0.38	0.8	32	22	nt
COc1ccc(-n2c(SC)nnc2-c2c[nH]c3ccccc23)cc1	0.9	-1.6	1	8	-3	6
Cc1ccc(CNc2nc3ccccc3n3nnnc23)cc1	0.9	nt	0.8	11	21	nt
Cc1ccccc1Cn1ccc(NC(=O)CCSc2nc(-c3ccco3)cc(C(F)(F)F)n2)n1	0.1	nt	0.2	85*	79*	3
Cc1ccc(CN2CCN(Cc3ccccc3C(F)(F)F)CC2)cc1	0.8	-0.11	0.4	20	64*	11
CCOC(=O)Cn1cc(C(=O)C2CC2)c2ccccc21	0.8	0.66	0.6	18	38	3
CC(=O)N1CCc2cc(S(=O)(=O)NCCC(=O)Nc3cccc(C)c3C)ccc21	1.1	0.63	0.9	-8	6	nt
COC(=O)c1cnn(-c2nc3c(C)cccc3s2)c1C	1.1	0.4	1	-12	-1	11
Cc1ccc(-n2ncc3c(=O)n(Cc4ccccn4)cnc32)cc1C	0.9	0.33	1	8	0	3
O=C(Nc1cccc(S(=O)(=O)N2CCOCC2)c1)c1cc2c(s1)CCC2	0	-1.1	0.5	97*	52*	7
CC(C)n1c(CNC(=O)c2ccccc2)nc2ccccc21	1	-0.24	0.1	2	86*	nt
CCC(=O)N1CCN(c2ccccc2NC(=O)Cc2ccccc2)CC1	0.6	-5*	0.4	42	59*	2
CCOC(=O)CN(C(=O)CSc1nnc2c(n1)[nH]c1ccc(OC)cc12)c1ccc(F)cc1	0.7	-0.95	0.8	34	20	nt
CSc1nc(C)c(CCOC(=O)c2cccc(Cl)c2)c(=O)[nH]1	0.8	-1.1	1	23	3	9
CC1(C)C(=O)Nc2ccccc2N1C(=O)COC(=O)c1ccc(Cl)c(S(=O)(=O)NCc2ccccc2)c1	0.1	-3.7*	0.8	93*	17	17
CCCCN(CCCC)S(=O)(=O)c1ccc(SCC(=O)OCC)c([N+](=O)[O-])c1	0.3	-3.1*	0.7	67*	32	10
CCOC(=O)N1CCN(C(=O)c2ccc(CS(=O)(=O)c3ccc(OC)cc3)o2)CC1	0.3	0.1	1.1	71*	-10	nt
O=C(Nc1ccc2c(c1)CCC2)c1cnccn1	1.1	-0.82	0.3	-10	68*	5
SMILES	CYP2C9 activ	Cav32 inh	CYP2C19 act	CYP2C9 inh	CYP2C19 inhib	HIV Rev-RRE inh
O=C1c2ccccc2C(Nc2ccc3c(c2)OCO3)N1Cc1ccc2c(c1)OCO2 (configuration not stated)	0	-4	0.1	97*	88*	-2
COC(=O)c1ccccc1NC(=O)CSc1nnc(-c2ccc(OC)cc2)n1C	nt	0.49	nt	nt	nt	13
CCN(CC)C(=O)c1ccc(S(=O)(=O)N2CCC(c3nc4ccccc4s3)CC2)cc1	nt	-0.027	nt	nt	nt	4
CC1=CCC2C(=O)N(c3ccc(Br)cc3C)C(=O)C2C1 (configuration not stated)	0.4	-1.1	0.2	60*	78*	0
Cc1ccccc1NC(=O)Cn1cccc1	1	0.46	1	-3	0	11
CCOC(=O)CC(=O)CSc1nc2ccccc2c(=O)n1-c1ccc(C(=O)N2CCOCC2)cc1	0.3	-3.3	0.1	73*	86*	6
CCCN1CCCc2cc(CN(CCCN3CCOCC3)C(=O)Nc3ccc(OCC)cc3)ccc21	0.9	-2.1	0.9	8	9	4
CCn1ccnc1C(O)c1cccc(OC)c1OC (configuration not stated)	1.2	1.1	1	-15	1	9
CCCCOc1nc2ccccc2nc1C(C#N)S(=O)(=O)c1ccccc1 (configuration not stated)	0.2	-0.87	0.2	77*	78*	10
CCOC(=O)C1CCCN(CC(=O)Nc2c(C(=O)OC)[nH]c3ccccc23)C1 (configuration not stated)	0.9	1.1	0.7	12	27	7
Cc1cc(C)c(C)c(S(=O)(=O)NCC(=O)N2CCCC2)c1C	1.3	0.81	0.2	-34	78*	5
COC(=O)c1ccc(CSc2nc3sc4c(c3c(=O)n2C)CCCC4)o1	0.1	-1.5	0.2	94*	84*	nt
C=CCN(CC=C)C(=S)NC(=O)c1ccc(OC)c(Br)c1	0.9	-1.5	0.3	11	74*	2
COc1cccc(NC(=O)N2CCCC(C(=O)NCc3ccc(F)cc3)C2)c1 (configuration not stated)	nt	0.78	nt	nt	nt	-1
CCOC(=O)CSc1cc(=O)n(CC)c2ccccc12	1.1	1.1	1	-9	0	3
CN=CC1=C(O)c2ccccc2C1=O	1	-0.21	0.8	2	18	2
Cc1ccc(C)c(C(=O)Nc2c(C(N)=O)oc3ccccc23)c1	1.2	0.16	0.9	-22	10	6
O=C(c1ccc2c(c1)OCO2)N1CCN=C1SCc1ccccc1	0.7	-5.4*	0.7	32	35	nt
CCO[C@H]1OC(C(N)=O)=C[C@@H](c2csc3ccccc23)[C@@H]1CCCO	nt	1	nt	nt	nt	nt
